From ChEMBL document CHEMBL1142544 (J Med Chem, 2008)
pIC50: −log10 of the molar value. Activity calls are given as the source filed them. No cut-off for these calls is given here.

How the values were obtained:
[1] = Stimulation of human Vgamma9Vdelta2 T lymphocytes assessed as gamma delta expansion factor after 7 days; assay type: functional
[2] = tested on: HuT78; test: Induction of apoptosis in human HUT78 cells at 100 uM by flow cytometry; assay type: functional
Procedure, shortened: (§1)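 Tumor cells were exposed to 100 µM compound. Cells (1 × 10⁶) were washed in PBS, pelleted at 200g for 5 min, and stained with FITC-annexin V plus propidium iodide for 15 min at 20 °C. The percentage of annexin-V-positive cells was measured by flow cytometry.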

[3] = tested on: K562; test: Induction of apoptosis in human K-562 cells expressing Bcr-Abl at 100 uM by flow cytometry; assay type: functional; procedure, shortened: as §1
[4] = tested on: CCRF-CEM; test: Induction of apoptosis in human CCRF-CEM cells at 100 uM by flow cytometry; assay type: functional; procedure, shortened: as §1
[5] = Induction of apoptosis in human CEM-VBL300 cells expressing p-glycoprotein at 100 uM by flow cytometry; assay type: functional; procedure, shortened: as §1
[6] = tested on: BT-549; test: Antitumor activity against human BT-549 cells xenografted SCID mouse assessed as survival time prolongation at 2 ug, ip; assay type: functional, cell-based
Procedure, shortened: (§2)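 SCID mice were conditioned by irradiation and anti-asialo-GM1 monoclonal antibody. On day 0 they received a single ip injection of BT549 breast cancer cells (2 × 10⁶/mouse). Drug was given ip (2 µg or 5 µg) with the tumor cells, alone or with ip human rIL-2 (300 ng). Where indicated, purified human γδ T cells (2 × 10⁷/mouse) were added. Cells and drug were reinjected every 15 days, with IL-2 on the same day and days 3 and 6 after. Read-out was mean survival time in days.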

[7] = tested on: BT-549; test: Antitumor activity against human BT-549 cells xenografted SCID mouse co-transfected with human gamma delta T lymphocytes assessed as survival time prolongation at 5 ug, ip; assay type: functional, cell-based; procedure, shortened: as §2
[8] = tested on: BT-549; test: Antitumor activity against human BT-549 cells xenografted SCID mouse co-transfected with human gamma delta T lymphocytes assessed as survival time prolongation at 2 ug, ip coadministered with human recombinant IL2; assay type: functional, organism-based; procedure, shortened: as §2
[9] = tested on: BT-549; test: Antitumor activity against human BT-549 cells xenografted SCID mouse co-transfected with human gamma delta T lymphocytes assessed as survival time prolongation at 5 ug, ip coadministered with human recombinant IL2; assay type: functional, organism-based; procedure, shortened: as §2
[10] = tested on: K562; test: Induction of apoptosis in human K-562 cells expressing Bcr-Abl at <50 uM by flow cytometry; assay type: functional, cell-based
[11] = Cytotoxicity against human CFU-GM cells at 100 uM after 7 days
[12] = tested on: BT-549; test: Antitumor activity against human BT-549 cells xenografted SCID mouse assessed as survival time prolongation at 2 ug, ip
[13] = molecular target: T1, Farnesyl pyrophosphate synthase (Homo sapiens, UniProt P14324); test: Inhibition of human FPP synthase expressed in Escherichia coli BL21 (DE3)
T1 sequence (P14324 whole entry): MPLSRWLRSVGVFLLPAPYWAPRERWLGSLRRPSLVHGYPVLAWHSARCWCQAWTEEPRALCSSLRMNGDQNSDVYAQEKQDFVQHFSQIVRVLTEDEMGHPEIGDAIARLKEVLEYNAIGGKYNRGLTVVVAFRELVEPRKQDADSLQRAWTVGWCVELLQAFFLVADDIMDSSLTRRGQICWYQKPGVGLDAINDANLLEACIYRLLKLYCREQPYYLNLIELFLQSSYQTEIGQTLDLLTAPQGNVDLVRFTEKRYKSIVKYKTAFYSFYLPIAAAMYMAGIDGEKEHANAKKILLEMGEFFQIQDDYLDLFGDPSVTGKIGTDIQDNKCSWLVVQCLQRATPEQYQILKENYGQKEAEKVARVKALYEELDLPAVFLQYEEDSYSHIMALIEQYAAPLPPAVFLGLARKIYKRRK

[14] = tested on: BT-549; test: Antitumor activity against human BT-549 cells xenografted SCID mouse co-transfected with human gamma delta T lymphocytes assessed as survival time prolongation at 2 ug, ip; assay type: functional, cell-based
Procedure, shortened: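 SCID mice conditioned by irradiation plus anti-asialo-GM1 antibody; day 0 single i.p. BT549 (2 × 10⁶/mouse) with concomitant i.p. drug (2 µg), ± rIL-2 (300 ng), plus highly purified human γδ T cells (2 × 10⁷/mouse). γδ T cells and drug re-injected every 15 days; rIL-2 the same day and 3 and 6 days after each. Read-out: mean survival time (days).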

O.O=P(O)(O)C(O)(Cn1ccnc1)P(=O)(O)O [ZOLEDRONIC ACID]
Activity [1]: 0.1 µM
Activity [2]: 24%
Activity [3]: 16%
Activity [4]: 20%
Activity [5]: 22%
Activity [6]: inactive
Activity [7]: inactive
Activity [8]: Active
Activity [9]: Active
Activity [10]: inactive
Activity [11]: 18%
Activity [12]: inactive

O=P(O)(O)C(CSc1ncc[nH]1)P(=O)(O)O
Activity [1]: >10 µM
pIC50 [13]: 7.55

O=P(O)(O)C(Cn1cnc2c(Cl)ncnc21)P(=O)(O)O
Activity [1]: 0.1 µM
pIC50 [13]: 6.05

O=P(O)(O)C(Cn1cnc2ccccc21)P(=O)(O)O
Activity [1]: 1 µM
pIC50 [13]: 7.79

O=P(O)(O)C(Cn1ccnc1)P(=O)(O)O
Activity [1]: 0.001 µM
Activity [2]: 40%
Activity [3]: 15%
Activity [4]: 22%
Activity [5]: 37%
Activity [6]: inactive
Activity [14]: Active
Activity [10]: inactive
Activity [11]: 15%
Activity [12]: inactive

O=P(O)(O)C(Cn1cccn1)P(=O)(O)O
Activity [1]: >10 µM
pIC50 [13]: 5.51

O=P(O)(O)C(Cn1cnc2cncnc21)P(=O)(O)O
Activity [1]: 0.2 µM
pIC50 [13]: 6.41
